The values below come from ChEMBL document CHEMBL1800017, “Resorcylic acid lactones with cytotoxic and NF-κB inhibitory activities and their structure-activity relationships” (J Nat Prod, 2011).

The test system of assay [1] is HT-29. Nature of the assay: Cytotoxicity against human HT-29 cells after 72 hrs by MTS assay. It is filed as functional, cell-based. The following applies: HT-29, 72 h. In short, it runs like this: (§1)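 Cells were grown in RPMI 1640 with 10% FBS, penicillin and streptomycin. They were plated at 2500 (HT-29) or 5000 (MDA-MB-435) cells/well and preincubated 16 h at 37 °C in 5% CO2. Test substance was added at final 25, 5, 1, 0.2 and 0.04 µg/mL for 72 h. Read-out was MTS. IC50 is the concentration giving 50% reduction in proliferation versus untreated controls.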
A general note: Tetrazolium assays rely on reduction of a dye to a coloured formazan, in cell work by metabolically active cells.

For a further assay, the system named is MCF7. Nature of the assay: Cytotoxicity against human MCF7 cells after 72 hrs by MTS assay. As to conditions: MCF7, 72 h. It is filed as functional, cell-based. An outline of the steps:
(§2)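 Continuous 72 h exposure with MTS read-out. IC50 is the concentration reducing cellular proliferation by 50% relative to untreated controls.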

The next assay has as its system NCI-H460. In words: Cytotoxicity against human H460 cells after 72 hrs by MTS assay. It is filed as functional, cell-based. In short, it runs like this:
as §2

The test system of the next assay is SF-268. Nature of the assay: Cytotoxicity against human SF268 cells after 72 hrs by MTS assay. It is filed as functional, cell-based. An outline of the steps:
as §2

A further assay deals with MDA-MB-435. Nature of the assay: Cytotoxicity against human MDA-MB-435 cells after 72 hrs by MTS assay. It is filed as functional, cell-based. The following applies: MDA-MB-435, 72 h. In short, it runs like this: as §1
Assay [2] relates to Escherichia coli. In words: Antimicrobial activity against Escherichia coli by agar plate diffusion assay. It is filed as functional. An outline of the steps: (§3)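 Agar plate diffusion. Overnight cultures of each organism were seeded into molten LB or Middlebrook 7H9 medium with 1% glycerol and 1.5% agar, held at 50 °C, and poured as plates. Samples in 10 µL MeOH were spotted onto the surface and tested up to 500 µg/mL. Positive controls were penicillin G, novobiocin and streptomycin. Plates were incubated overnight at 37 °C.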

Another assay deals with Staphylococcus aureus. Nature of the assay: Antimicrobial activity against Staphylococcus aureus by agar plate diffusion assay. Type of assay: functional. In short, it runs like this: as §3
The test system of assay [3] is Mycolicibacterium smegmatis. Nature of the assay: Antimicrobial activity against Mycobacterium smegmatis by agar plate diffusion assay. Type of assay: functional. In short, it runs like this:
as §3

The test system of a further assay is Bacillus subtilis. Nature of the assay: Antimicrobial activity against Bacillus subtilis by agar plate diffusion assay. It is filed as functional. An outline of the steps: as §3
The next assay deals with Transcription factor p65 (Homo sapiens, UniProt Q04206). Nature of the assay: Inhibition of NFkappa p65 isolated from nuclear extract of human HeLa cells by ELISA. It is filed as cell-free.
Chain of Transcription factor p65 (Q04206 whole entry): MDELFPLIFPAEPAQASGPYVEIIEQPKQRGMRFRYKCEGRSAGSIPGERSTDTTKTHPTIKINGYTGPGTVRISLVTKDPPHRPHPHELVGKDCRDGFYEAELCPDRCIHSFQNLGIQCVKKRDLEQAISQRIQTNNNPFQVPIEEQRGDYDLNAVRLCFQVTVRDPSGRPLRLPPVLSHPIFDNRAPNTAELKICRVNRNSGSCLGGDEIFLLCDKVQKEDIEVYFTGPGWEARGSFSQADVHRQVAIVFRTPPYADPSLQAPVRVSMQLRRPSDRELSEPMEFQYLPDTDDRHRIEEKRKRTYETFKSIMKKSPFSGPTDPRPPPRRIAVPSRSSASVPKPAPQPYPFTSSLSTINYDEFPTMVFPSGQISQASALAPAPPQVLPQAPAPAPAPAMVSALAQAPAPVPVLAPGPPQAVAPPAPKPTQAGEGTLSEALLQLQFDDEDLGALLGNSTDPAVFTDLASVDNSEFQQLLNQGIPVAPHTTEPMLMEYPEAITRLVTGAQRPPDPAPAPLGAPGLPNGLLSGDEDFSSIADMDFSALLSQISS
Assay [4] deals with HT-29. In words: Inhibition of mitochondrial membrane potential in human HT-29 cells using JC1 dye staining by fluorescence plate reader assay. Type of assay: functional, cell-based. An outline of the steps:
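HT-29 cells exposed to a range of test concentrations, then loaded with JC-1 dye and washed to remove unbound stain. Fluorescence read for monomers (ex 485/em 530 nm, apoptotic) and aggregates (ex 560/em 595 nm, healthy). Staurosporine positive control. Triplicate measurements, at least two independent experiments; IC50 reported.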

Assay [5] has as its system Escherichia coli. Nature of the assay: Antimicrobial activity against Escherichia coli at 100 ug/mL by agar plate diffusion assay. Type of assay: functional, organism-based. In short, it runs like this: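 Agar plate diffusion: overnight E. coli culture seeded into molten LB or Middlebrook 7H9 medium with 1% glycerol and 1.5% agar, held at 50 °C, then poured as assay plates. Samples dissolved in 10 µL MeOH were applied to the plate surface, and controls were treated the same way. Plates were incubated overnight at 37 °C.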

Structures are written as SMILES. Active and inactive are the calls of the source.

What is called IC50 is the concentration at which inhibition is half-maximal. As a reminder, the MIC is the smallest concentration in the dilution series that meets the test's criterion for growth inhibition. A low value points to greater potency. With `C[C@H]1C/C=C\C(=O)[C@@H](O)[C@@H](O)C/C=C/c2cc(O)cc(O)c2C(=O)O1`, the half-maximal inhibitory concentration (IC50) in the assay on HT-29 [1] came to 11.5 µM; in the assay on MCF7, 10.3 µM; in the assay with NCI-H460 (Homo sapiens, NCI-H460, 72 h), 4.1 µM; in the assay on SF-268 (Homo sapiens, SF-268, 72 h) it was 8.9 µM; in the assay with MDA-MB-435, 15.8 µM; on Transcription factor p65 it was 0.75 µM. The MIC (against Escherichia coli [2]; against Staphylococcus aureus; in [3]; against Bacillus subtilis) was greater than 500 µg/mL in each case.
Take `CC[C@@]1(O)C(=O)OCc2c1cc1n(c2=O)Cc2cc3ccccc3nc2-1` [CAMPTOTHECIN]: the IC50 in the assay on MCF7 was 0.07 µM; in the assay with NCI-H460 (Homo sapiens, NCI-H460, 72 h) it was less than 0.01 µM; with SF-268 (Homo sapiens, SF-268, 72 h), 0.04 µM.
Consider `COc1cc(O)c2c(c1)/C=C/C[C@H](O)[C@H](O)C(=O)CCC[C@H](C)OC2=O`, for which the IC50 in the assay with HT-29 [1] was greater than 50 µM; in the assay on MCF7, greater than 50 µM; with NCI-H460 (Homo sapiens, NCI-H460, 72 h), greater than 25 µM; in the assay on SF-268 (Homo sapiens, SF-268, 72 h) it was greater than 50 µM; with MDA-MB-435 it was greater than 50 µM; against Transcription factor p65, greater than 50 µM. Also, the MIC (against Escherichia coli [2]; in the assay on Staphylococcus aureus; in assay [3]; with Bacillus subtilis) was greater than 500 µg/mL throughout.
For `C[C@H]1CCCC(=O)CCC/C=C/c2cc(O)cc(O)c2C(=O)O1` [ZEARALENONE], the IC50 was greater than 25 µM in the assay with MCF7; greater than 25 µM with NCI-H460 (Homo sapiens, NCI-H460, 72 h); greater than 50 µM with SF-268 (Homo sapiens, SF-268, 72 h).
`COc1cc(O)c2c(c1)/C=C/C[C@H](O)[C@H](O)C(=O)/C=C\C[C@H](C)OC2=O`: the half-maximal inhibitory concentration (IC50) turned out to be 3.6 µM in the assay on HT-29 [1]; 3.8 µM in the assay with MCF7; 1.2 µM in the assay on NCI-H460 (Homo sapiens, NCI-H460, 72 h); 5.1 µM with SF-268 (Homo sapiens, SF-268, 72 h); 3.3 µM in the assay with MDA-MB-435; 0.25 µM against Transcription factor p65. The MIC (with Escherichia coli [2]; in [3]; against Bacillus subtilis) was greater than 500 µg/mL each time.
Consider `C[C@H]1CCC[C@@H](O)CCCCCc2cc(O)cc(O)c2C(=O)O1` (stereo in doubt; 12) [TALERANOL], for which the figures for the half-inhibitory concentration (IC50) in the assay on NCI-H460 (nci-h460) and in the assay with SF-268 (sf-268) were 9.5 µM and greater than 25 µM, respectively.
In the case of `C[C@H]1CCC[C@@H](O)CCCCCc2cc(O)cc(O)c2C(=O)O1` (stereo in doubt; 10) [TALERANOL], the half-inhibitory concentration (IC50) in the assay on MCF7 was greater than 25 µM; with NCI-H460 (Homo sapiens, NCI-H460, 72 h), 15.4 µM; in the assay with SF-268 (Homo sapiens, SF-268, 72 h) it was greater than 50 µM.
Take `COC(=O)[C@H]1[C@@H](O)[C@@]2(O)c3c(OC)cc(O[C@@H]4O[C@@H]([C@H](O)CO)CO[C@H]4OC)cc3O[C@@]2(c2ccc(OC)cc2)[C@@H]1c1ccccc1` [SILVESTROL]: the IC50 is 0.004 µM in the assay on HT-29 [1] and 0.006 µM in the assay on MDA-MB-435.
For `COc1cc(O)c2c(c1)/C=C/C[C@H](O)[C@H](O)[C@@H](O)/C=C/C[C@H](C)OC2=O` [ZEAENOL], the IC50 is greater than 25 µM in the assay with HT-29 [1]; greater than 100 µM with MCF7; greater than 100 µM in the assay with NCI-H460 (Homo sapiens, NCI-H460, 72 h); greater than 100 µM in the assay with SF-268 (Homo sapiens, SF-268, 72 h); greater than 25 µM in the assay with MDA-MB-435; greater than 50 µM against Transcription factor p65. In addition, the minimum inhibitory concentration (MIC) (in the assay on Escherichia coli [2]; in assay [3]) was greater than 500 µg/mL in each case.
Consider `C[C@H]1CCC[C@H](O)CCCCCc2cc(O)cc(O)c2C(=O)O1` [ZERANOL], for which the IC50 in the assay on MCF7 is greater than 50 µM; in the assay on NCI-H460 (Homo sapiens, NCI-H460, 72 h), greater than 50 µM; in the assay on SF-268 (Homo sapiens, SF-268, 72 h) it was greater than 50 µM.
In the case of `COc1cc(O)c2c(c1)/C=C/C[C@H](O)[C@H](O)[C@H](O)/C=C/C[C@H](C)OC2=O`, the half-maximal inhibitory concentration (IC50) in the assay on HT-29 [1] is greater than 25 µM; with MCF7, greater than 100 µM; in the assay with NCI-H460 (Homo sapiens, NCI-H460, 72 h), greater than 100 µM; in the assay on SF-268 (Homo sapiens, SF-268, 72 h), greater than 100 µM; with MDA-MB-435, greater than 25 µM; against Transcription factor p65, greater than 50 µM. The minimal inhibitory concentration (MIC) (against Staphylococcus aureus; in assay [3]; against Bacillus subtilis) was greater than 500 µg/mL each time.
For the compound `C[C@H]1CCCC(=O)CCCCCc2cc(O)cc(O)c2C(=O)O1` [ZEARALANONE], the IC50 with MCF7 is greater than 25 µM; with NCI-H460 (Homo sapiens, NCI-H460, 72 h), greater than 25 µM; with SF-268 (Homo sapiens, SF-268, 72 h), greater than 50 µM.
As to `COc1cc(O)c2c(c1)/C=C/C[C@H](O)[C@H](O)C(=O)/C=C/C[C@H](C)OC2=O`, the half-maximal inhibitory concentration (IC50) in the assay with HT-29 [1] is 4.4 µM; in the assay with MCF7 it was 4.9 µM; in the assay with SF-268 (Homo sapiens, SF-268, 72 h) it was 5.6 µM; with MDA-MB-435, 5.5 µM; on Transcription factor p65, 11.5 µM. Further, the minimum inhibitory concentration (MIC) (against Staphylococcus aureus; in [3]) was greater than 500 µg/mL each time.
For the compound `CN[C@@H]1C[C@H]2O[C@@](C)([C@@H]1OC)n1c3ccccc3c3c4c(c5c6ccccc6n2c5c31)C(=O)NC4` [STAUROSPORINE], the half-inhibitory concentration (IC50) with HT-29 [4] is 0.0025 µM.
`COc1cc(O)c2c(c1)[C@H]1O[C@@H]1C[C@H](O)[C@H](O)C(=O)/C=C\C[C@H](C)OC2=O` [HYPOTHEMYCIN]: the IC50 in the assay with MCF7 was found to be 16.3 µM; in the assay on NCI-H460 (Homo sapiens, NCI-H460, 72 h) it was 4.3 µM; in the assay on SF-268 (Homo sapiens, SF-268, 72 h) it was 12.7 µM.
For `CC1(C)S[C@@H]2[C@H](NC(=O)Cc3ccccc3)C(=O)N2[C@H]1C(=O)O`, the inhibition result in the assay with Escherichia coli [5] is “Active”.
